{"source": "ChEMBL document CHEMBL1135725", "about": "“N-Aryl N'-hydroxyguanidines, a new class of NO-donors after selective oxidation by nitric oxide synthases: structure-activity relationship” (J Med Chem, 2002)", "proteins": {"B1": {"name": "Nitric oxide synthase, inducible (Mus musculus), P29477 (protein)", "chain": "MACPWKFLFKVKSYQSDLKEEKDINNNVKKTPCAVLSPTIQDDPKSHQNGSPQLLTGTAQNVPESLDKLHVTSTRPQYVRIKNWGSGEILHDTLHHKATSDFTCKSKSCLGSIMNPKSLTRGPRDKPTPLEELLPHAIEFINQYYGSFKEAKIEEHLARLEAVTKEIETTGTYQLTLDELIFATKMAWRNAPRCIGRIQWSNLQVFDARNCSTAQEMFQHICRHILYATNNGNIRSAITVFPQRSDGKHDFRLWNSQLIRYAGYQMPDGTIRGDAATLEFTQLCIDLGWKPRYGRFDVLPLVLQADGQDPEVFEIPPDLVLEVTMEHPKYEWFQELGLKWYALPAVANMLLEVGGLEFPACPFNGWYMGTEIGVRDFCDTQRYNILEEVGRRMGLETHTLASLWKDRAVTEINVAVLHSFQKQNVTIMDHHTASESFMKHMQNEYRARGGCPADWIWLVPPVSGSITPVFHQEMLNYVLSPFYYYQIEPWKTHIWQNEKLRPRRREIRFRVLVKVVFFASMLMRKVMASRVRATVLFATETGKSEALARDLATLFSYAFNTKVVCMDQYKASTLEEEQLLLVVTSTFGNGDCPSNGQTLKKSLFMLRELNHTFRYAVFGLGSSMYPQFCAFAHDIDQKLSHLGASQLAPTGEGDELSGQEDAFRSWAVQTFRAACETFDVRSKHHIQIPKRFTSNATWEPQQYRLIQSPEPLDLNRALSSIHAKNVFTMRLKSQQNLQSEKSSRTTLLVQLTFEGSRGPSYLPGEHLGIFPGNQTALVQGILERVVDCPTPHQTVCLEVLDESGSYWVKDKRLPPCSLSQALTYFLDITTPPTQLQLHKLARFATDETDRQRLEALCQPSEYNDWKFSNNPTFLEVLEEFPSLHVPAAFLLSQLPILKPRYYSISSSQDHTPSEVHLTVAVVTYRTRDGQGPLHHGVCSTWIRNLKPQDPVPCFVRSVSGFQLPEDPSQPCILIGPGTGIAPFRSFWQQRLHDSQHKGLKGGRMSLVFGCRHPEEDHLYQEEMQEMVRKRVLFQVHTGYSRLPGKPKVYVQDILQKQLANEVLSVLHGEQGHLYICGDVRMARDVATTLKKLVATKLNLSEEQVEDYFFQLKSQKRYHEDIFGAVFSYGAKKGSALEEPKATRL"}}, "format_in_all_cases": "functional", "settings_in_all_cases": "Mus musculus", "key": {"[1]": {"substrate": "N/C(=N/c1ccc(O)cc1)NO", "experiment": "(§1) Kinetic constant for NO formation during oxidation by NADPH and molecular Oxygen with NOS II", "outline": "(§2)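 Recombinant NOS II (E. coli-expressed, purified) assayed at 37 °C in 50 mM HEPES pH 7.4 with 1 mM NADPH, 100 μM BH4, 5 mM DTT, SOD and catalase (100 U/mL each), and 12-15 μM oxyhemoglobin. Substrate was varied from 5 μM to 2.5 mM. Enzyme level was set to keep oxyhemoglobin conversion below 30%. Kinetic constants come from the initial methemoglobin formation rate at 401 nm; three to four experiments.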"}, "[2]": {"substrate": "COc1ccc(NC(=N)NO)cc1", "experiment": "as §1", "outline": "as §2"}, "[3]": {"substrate": "Cc1ccc(NC(=N)NO)cc1", "experiment": "as §1", "outline": "as §2"}, "[4]": {"substrate": "N/C(=N/c1ccsc1)NO", "experiment": "as §1", "outline": "as §2"}, "[5]": {"substrate": "N=C(NO)Nc1ccccc1", "experiment": "as §1", "outline": "as §2"}, "[6]": {"substrate": "N/C(=N/c1ccc(F)cc1)NO", "experiment": "as §1", "outline": "as §2"}}}
{"protein": "B1", "values": [{"measurement": "Km", "setting": "[1]", "result": 425, "unit": "µM"}, {"measurement": "Km", "setting": "[2]", "result": 2600, "unit": "µM"}, {"measurement": "Km", "setting": "[3]", "result": 1100, "unit": "µM"}, {"measurement": "Km", "setting": "[4]", "result": 25, "unit": "µM"}, {"measurement": "Km", "setting": "[5]", "result": 270, "unit": "µM"}, {"measurement": "Km", "setting": "[6]", "result": 300, "unit": "µM"}]}
